SENP1 FRET inh – human SENP1 catalytic domain inhibitors, primary screen, biochemical, FRET, uHTS | Sentrin-specific protease 1 (Homo sapiens), Q9P0U3 | recombinant SENP1 catalytic domain, CyPet-SUMO1-YPet FRET cleavage | inhibition, % at 10 µM | 0.21% of 360,000 active;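 active means inhibition at least 30% at 10 µM, raw YFP signal under a set limit, fluorescence ratio 0.5 to 1.5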;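 further: 0% = enzyme with DMSO and 100% = no enzyme wells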
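Assay system: hSENP1 catalytic domain, recombinant. Amount: SENP1 enzyme, 20 pM final. Schedule: 50 min reaction, RT, dark. Technique: FRET, CFP and YFP emission. Control set: no-enzyme wells low, DMSO-plus-enzyme wells high control.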
SENP8 block-1 – human SENP8 protease inhibitors, primary screen, biochemical, fluorescence, Nedd8 protein substrate, uHTS; 0.64% of 360,000 active; AID 602440, 2012; recombinant SENP8; inhibition, % at 20 µM; in the data active means inhibition mostly above about 40%, no sharp cut-off; inactive means mostly below about 27%
Target sequence (Q96LD8 whole entry, looked up): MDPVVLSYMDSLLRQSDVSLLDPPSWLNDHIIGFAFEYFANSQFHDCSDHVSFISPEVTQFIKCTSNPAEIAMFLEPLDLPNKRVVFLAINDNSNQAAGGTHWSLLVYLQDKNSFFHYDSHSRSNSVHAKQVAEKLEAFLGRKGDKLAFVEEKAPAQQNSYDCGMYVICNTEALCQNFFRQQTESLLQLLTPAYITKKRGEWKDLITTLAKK
SENP6 inh – SENP6 protease inhibitors, primary screen, biochemical, luminescence, uHTS; inhibition, % at 10 µM; 1.8% of 330,000 active; AID 2599, 2010; Sentrin-specific protease 6 (Homo sapiens), Q9GZR1; Recombinant SENP6 catalytic domain, aminoluciferin luminescence;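 active means inhibition above about 50% at the single tested dose, limit read from the data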;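 further: plate controls were DMSO wells with enzyme for no effect and DMSO wells lacking enzyme for full effect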
Platelet DG rel – inhibitors of platelet dense granule secretion, primary screen, cell-based, MLPCN, human platelets; 0.22% of 300,000 active; human platelet-rich plasma, SFLLRN dense granule ATP release, luminescence; inhibition, %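 (compounds screened at 7.5 µM in platelet-rich plasma)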; AID 1663, 2009;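 active means mean replicate score, as percent of positive control, at or above 50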
SENP7 block – SENP7 protease inhibitors, primary screen, biochemical, luminescence, uHTS. Sentrin-specific protease 7 (Homo sapiens), Q9BQF6. recombinant SENP7, Z-RLRGG-aminoluciferin luminescence, 40 min. inhibition, % at 5 µM. 1.5% of 330,000 active. AID 434973, 2010;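 active means inhibition above about 50% at the single test dose, limit read from the data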;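 further: plate controls were DMSO with enzyme for no effect and no enzyme buffer wells for full effect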
SENP8 block-2 – SENP8 protease inhibitors, primary screen, biochemical, luminescence; 1.2% of 330,000 active; purified SENP8, Z-RLRGG-aminoluciferin cleavage; inhibition, % at 10 µM; Sentrin-specific protease 8 (Homo sapiens), Q96LD8; AID 2540, 2010; in the data active means inhibition above about 50%
SENP8 confirm – SENP8 protease inhibitors, retest, confirmation, biochemical, luminescence, single concentration. shares compounds with SENP7 block. Recombinant SENP8, Z-RLRGG-aminoluciferin luminescence, 60 min. inhibition, % at 12.5 µM. 40% of 6,200 active. AID 488912, 2010;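 active means mean inhibition across replicates above about 50%, limit read from the data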
SENP6 conf – SENP6 protease inhibitors, confirmation, biochemical, luminescence, single concentration; recombinant SENP6, Z-RLRGG-aminoluciferin luminescence; inhibition, % at 12.5 µM; shares compounds with SENP7 block; 58% of 6,200 active
SENP7 confirm – SENP7 protease inhibitors, retest, confirmation, biochemical, luminescence, single concentration; shares compounds with SENP7 block; recombinant SENP7, Z-RLRGG-aminoluciferin luminescence, 40 min; inhibition, % at 12.5 µM; 69% of 6,200 active; AID 488917, 2010
Casp3 select – caspase-3 protease inhibitors, confirmation, selectivity assay for SENP inhibitor project, biochemical, single concentration; shares compounds with SENP7 block; 60% of 6,200 active; inhibition, % at 12.5 µM; AID 488918, 2010; purified caspase-3, Z-DEVD-aminoluciferin luminescence, 60 min;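 active means mean inhibition above about 50%, limit read from the data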;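 further: plate controls were enzyme with DMSO for no effect and wells without caspase-3 for full effect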
Target sequence (P42574 28-227 limits assumed): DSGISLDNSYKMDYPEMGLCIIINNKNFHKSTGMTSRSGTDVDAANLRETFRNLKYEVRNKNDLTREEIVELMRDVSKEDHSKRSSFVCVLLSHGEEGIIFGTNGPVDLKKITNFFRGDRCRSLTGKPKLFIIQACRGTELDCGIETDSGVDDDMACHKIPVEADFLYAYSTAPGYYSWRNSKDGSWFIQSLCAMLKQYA
SENP luc ctr – interferes with luciferase luminescence in SENP counter-screen | shares compounds with SENP7 block | Pre-incubated SENP8/Z-RLRGG-aminoluciferin, luciferase luminescence interference | inhibition, % at 12.5 µM | 39% of 6,200 active;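 active means mean inhibition above about 50% when retested at one dose, limit read from the data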;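 further: plate controls were DMSO wells with completed reaction for no effect and substrate without enzyme for full effect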
Numbers without * were called inactive; i = inactive; ? = inconclusive; · = no result shown. A selection: hits, their analogues and other compounds. The true share with any hit is near 2.6%.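 How the source made its calls, unless noted: active means mean inhibition above about 50% in the one-dose retest (limit read from the data); inactive means the rest.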

SMILES	SENP1 FRET inh	SENP8 block-1	SENP6 inh	Platelet DG rel	SENP7 block	SENP8 block-2	SENP8 confirm	SENP6 conf	SENP7 confirm	Casp3 select	SENP luc ctr
O=C(Nc1cc([N+](=O)[O-])ccc1Cl)c1cccnc1	2.6	14.5	6.5	-0.9	-1.1	-4.8	·	·	·	·	·
O=C(O)c1ccc2nc(-c3ccccc3)sc2c1	3.1	-7.6	97.8*	8.8	100.0*	94.2*	98.3*	99.2*	101.8*	96.4*	97.7*
O=C(CSCc1c(F)cccc1Cl)NCc1ccco1	-0.6	14.3	-2.7	3.8	7.3	0.2	·	·	·	·	·
Cc1ccc(S(=O)(=O)Nc2ccc3c(c2)C(=O)N([C@H](C)CO)C[C@H](C)[C@@H](CN(C)C(=O)NC2CCCCC2)OCCCC[C@@H](C)O3)cc1	-2.0	-37.2	·	·	·	·	·	·	·	·	·
CC(C)(C)c1ccc(/C=C/C(=O)Nc2nncs2)cc1	1.7	4.4	46.8	26.9	79.4*	28.2	24.8	25.2	5.1	18.2	13.3
CCOc1ccc(N=Nc2c(=O)[nH]n3c(=O)cc(C)[nH]c23)cc1	8.5	38.1	95.5*	?	95.1*	92.0*	96.6*	97.6*	101.7*	97.8*	93.1*
C=C(C)CSc1nc2ncccc2[nH]1	1.4	9.8	-13.1	-2.7	4.5	3.6	·	·	·	·	·
O=C(Nc1ccc(C(F)(F)F)cc1)c1ccccc1	1.7	17.0	39.7	·	62.7*	20.0	-4.4	16.5	41.7	32.4	4.2
Cc1c(NC(=O)c2ccc(NC(=O)C3CC3)cc2)cccc1C(=O)O	0.9	8.2	53.4*	1.1	56.8*	27.0	47.9	43.5	76.9*	14.6	34.8
CC(C)(C)N1C(=O)Cc2c1nc(N)c1c(N)nc(N3CCCCC3CO)c(C#N)c21 (stereo not given)	-54.9	i	93.1*	-7.8	94.2*	96.5*	19.6	25.5	9.1	0.8	-0.3
COc1ccc(-c2cc3ccc(OC)cc3cn2)cc1	1.0	-474.4	68.2*	·	84.5*	46.4	4.7	17.4	58.7*	40.6	-3.8
CCN(CC)CCCN(C)C(=O)Cn1nc(Cc2ccncc2)c2ccccc2c1=O	1.3	25.4	-7.1	7.2	-6.2	5.6	·	·	·	·	·
CCOc1ccc(OCCn2nnc3ccccc3c2=O)cc1	-3.2	-4.7	68.6*	5.4	67.2*	57.7*	36.5	59.5*	88.9*	80.7*	50.1*
O=C(O)c1ccccc1Nc1ccc(OC(F)F)cc1	0.8	14.8	10.4	-1.9	20.6	55.2*	61.2*	60.2*	80.4*	65.6*	73.9*
CN(C)CCNc1c2c(nc3ccccc13)CCC2	-2.2	-4.0	-8.0	-4.8	-8.7	-6.8	·	·	·	·	·
CC(=O)OCC(OC(C)=O)C(OC(C)=O)C(OC(C)=O)C(=O)Nc1ccc(C)cc1 (stereo not given)	-0.5	6.2	-3.7	-0.9	7.7	0.6	·	·	·	·	·
Cc1cc(C)c2cc3c(N)c(C(=O)N4CCc5ccccc5C4)sc3nc2c1	7.4	-223.9	-3.8	5.5	3.6	2.4	·	·	·	·	·

Screens from PubChem.
